Measurements from ChEMBL document CHEMBL2375290, “Nonclassical antifolates, part 3: synthesis, biological evaluation and molecular modeling study of some new 2-heteroarylthio-quinazolin-4-ones” (Eur J Med Chem, 2013).
In brackets after ≈: the same amount, converted by molar mass.

How the values were obtained:
Staphylococcus aureus [1] = assay: Antimicrobial activity against Staphylococcus aureus at 200 ug after 24 hrs by agar disc diffusion method; format: functional; details: read-out: DIZ
Dihydrofolate reductase = target: T1, Dihydrofolate reductase (Bos taurus, UniProt P00376); assay: Inhibition of bovine DHFR after 2 mins by spectrophotometry
T1 sequence (P00376 whole entry): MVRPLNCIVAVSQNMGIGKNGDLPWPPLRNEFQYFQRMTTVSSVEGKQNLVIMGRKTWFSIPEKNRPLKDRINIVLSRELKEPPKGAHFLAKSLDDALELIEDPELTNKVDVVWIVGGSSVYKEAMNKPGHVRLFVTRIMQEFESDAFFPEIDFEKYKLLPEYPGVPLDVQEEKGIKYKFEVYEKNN

SNB-19 = assay: Cytotoxicity against human SNB19 cells at 10 uM after 48 hrs by coulter counter analysis; format: functional; details: SNB-19, 48 h, read-out: GI
T47D = assay: Cytotoxicity against human T47D cells at 10 uM after 48 hrs by coulter counter analysis; format: functional; details: read-out: GI
RPMI-8226 = assay: Cytotoxicity against human RPMI8226 cells at 10 uM after 48 hrs by coulter counter analysis; format: functional; details: RPMI-8226, 48 h, read-out: GI
A498 = assay: Cytotoxicity against human A498 cells at 10 uM after 48 hrs by coulter counter analysis; format: functional; details: A498, 48 h, read-out: GI
PC-3 = assay: Cytotoxicity against human PC3 cells at 10 uM after 48 hrs by coulter counter analysis; format: functional; details: PC-3, 48 h, read-out: GI
HL-60(TB) = assay: Cytotoxicity against human HL-60(TB) cells at 10 uM after 48 hrs by coulter counter analysis; format: functional; details: HL-60, 48 h, read-out: GI
[2] = Cytotoxicity against human EKVX cells at 10 uM after 48 hrs by coulter counter analysis; format: functional; details: read-out: GI
SNB-75 = assay: Cytotoxicity against human SNB75 cells at 10 uM after 48 hrs by coulter counter analysis; format: functional; details: SNB-75, 48 h, read-out: GI
SF-295 = assay: Cytotoxicity against human SF295 cells at 10 uM after 48 hrs by coulter counter analysis; format: functional; details: SF-295, 48 h, read-out: GI
RXF 393 = assay: Cytotoxicity against human RXF393 cells at 10 uM after 48 hrs by coulter counter analysis; format: functional; details: RXF 393, 48 h, read-out: GI
MDA-MB-435 = assay: Cytotoxicity against human MDA-MB-435 cells at 10 uM after 48 hrs by coulter counter analysis; format: functional; details: MDA-MB-435, 48 h, read-out: GI
Escherichia coli = assay: Antimicrobial activity against Escherichia coli at 200 ug after 24 hrs by agar disc diffusion method; format: functional; details: read-out: DIZ
Malme-3M = assay: Cytotoxicity against human MALME-3M cells at 10 uM after 48 hrs by coulter counter analysis; format: functional; details: read-out: GI
CCRF-CEM = assay: Cytotoxicity against human CCRF-CEM cells at 10 uM after 48 hrs by coulter counter analysis; format: functional; details: read-out: GI
SR = assay: Cytotoxicity against human SR cells at 10 uM after 48 hrs by coulter counter analysis; format: functional; details: read-out: GI
A549 = assay: Cytotoxicity against human A549/ATCC cells at 10 uM after 48 hrs by coulter counter analysis; format: functional; details: A549, 48 h, read-out: GI
CAKI-1 = assay: Cytotoxicity against human Caki1 cells at 10 uM after 48 hrs by coulter counter analysis; format: functional; details: CAKI-1, 48 h, read-out: GI
LOX IMVI = assay: Cytotoxicity against human LOXIMVI cells at 10 uM after 48 hrs by coulter counter analysis; format: functional; details: read-out: GI
Micrococcus luteus = assay: Antimicrobial activity against Micrococcus luteus at 200 ug after 24 hrs by agar disc diffusion method; format: functional; details: read-out: DIZ
NCI-H226 = assay: Cytotoxicity against human NCI-H226 cells at 10 uM after 48 hrs by coulter counter analysis; format: functional; details: NCI-H226, 48 h, read-out: GI
Bacillus subtilis [3] = assay: Antimicrobial activity against Bacillus subtilis after 24 hrs by micro-dilution susceptibility method; format: functional
Method in brief: (§1)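 Broth microdilution in Müller-Hinton broth against S. aureus IFO 3060, B. subtilis IFO 3007, E. coli IFO 3301 and P. aeruginosa IFO 3448. These are the same standard strains used in the disc-diffusion primary screen. Compounds were solubilized in DMSO. MIC recorded as the minimal inhibitory concentration.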

OVCAR-4 = assay: Cytotoxicity against human OVCAR4 cells at 10 uM after 48 hrs by coulter counter analysis; format: functional; details: OVCAR-4, 48 h, read-out: GI
SK-MEL-5 = assay: Cytotoxicity against human SK-MEL-5 cells at 10 uM after 48 hrs by coulter counter analysis; format: functional; details: SK-MEL-5, 48 h, read-out: GI
Hs-578T = assay: Cytotoxicity against human Hs578T cells at 10 uM after 48 hrs by coulter counter analysis; format: functional; details: read-out: GI
IGROV-1 = assay: Cytotoxicity against human IGROV1 cells at 10 uM after 48 hrs by coulter counter analysis; format: functional; details: IGROV-1, 48 h, read-out: GI
MDA-MB-231 = assay: Cytotoxicity against human MDA-MB-231 cells at 10 uM after 48 hrs by coulter counter analysis; format: functional; details: MDA-MB-231, 48 h, read-out: GI
UO-31 = assay: Cytotoxicity against human UO31 cells at 10 uM after 48 hrs by coulter counter analysis; format: functional; details: UO-31, 48 h, read-out: GI
[4] = Cytotoxicity against human NCI-ADR-RES cells at 10 uM after 48 hrs by coulter counter analysis; format: functional; details: read-out: GI
Bacillus subtilis [5] = assay: Antimicrobial activity against Bacillus subtilis at 200 ug after 24 hrs by agar disc diffusion method; format: functional; details: read-out: DIZ
UACC-62 = assay: Cytotoxicity against human UACC62 cells at 10 uM after 48 hrs by coulter counter analysis; format: functional; details: UACC-62, 48 h, read-out: GI
NCI-H522 = assay: Cytotoxicity against human NCI-H522 cells at 10 uM after 48 hrs by coulter counter analysis; format: functional; details: NCI-H522, 48 h, read-out: GI
Staphylococcus aureus [6] = assay: Antimicrobial activity against Staphylococcus aureus after 24 hrs by micro-dilution susceptibility method; format: functional; method in brief: as §1
MCF7 = assay: Cytotoxicity against human MCF7 cells at 10 uM after 48 hrs by coulter counter analysis; format: functional; details: MCF7, 48 h, read-out: GI
MOLT-4 = assay: Cytotoxicity against human MOLT4 cells at 10 uM after 48 hrs by coulter counter analysis; format: functional; details: MOLT-4, 48 h, read-out: GI
NCI-H23 = assay: Cytotoxicity against human NCI-H23 cells at 10 uM after 48 hrs by coulter counter analysis; format: functional; details: NCI-H23, 48 h, read-out: GI
SN12C = assay: Cytotoxicity against human SN12C cells at 10 uM after 48 hrs by coulter counter analysis; format: functional; details: read-out: GI
Pseudomonas aeruginosa = assay: Antimicrobial activity against Pseudomonas aeruginosa at 200 ug after 24 hrs by agar disc diffusion method; format: functional; details: read-out: DIZ

Row | Structure (SMILES) | zone of inhibition at 200 µg/disc (Staphylococcus aureus [1]) [mm] | IC50 (Dihydrofolate reductase) [µM] | inhibition of growth at 10 µM (SNB-19) [%] | inhibition of growth at 10 µM (T47D) [%] | inhibition of growth at 10 µM (RPMI-8226) [%] | inhibition of growth at 10 µM (A498) [%] | inhibition of growth at 10 µM (PC-3) [%] | inhibition of growth at 10 µM (HL-60(TB)) [%] | inhibition of growth at 10 µM [2] [%] | inhibition of growth at 10 µM (SNB-75) [%] | inhibition of growth at 10 µM (SF-295) [%] | inhibition of growth at 10 µM (RXF 393) [%] | inhibition of growth at 10 µM (MDA-MB-435) [%] | zone of inhibition at 200 µg/disc (Escherichia coli) [mm] | inhibition of growth at 10 µM (Malme-3M) [%] | inhibition of growth at 10 µM (CCRF-CEM) [%] | inhibition of growth at 10 µM (SR) [%] | inhibition of growth at 10 µM (A549) [%] | inhibition of growth at 10 µM (CAKI-1) [%] | inhibition of growth at 10 µM (LOX IMVI) [%] | further results
1 | Nc1ncc(Sc2nc3ccc(Cl)cc3c(=O)n2-c2ccccc2)s1 | 18 | 4 | < 10 | 19.1 | < 10 | < 10 | 10.2 | < 10 | 12.9 | < 10 | < 10 | < 10 | < 10 | 8 | < 10 | < 10 | 29.1 | < 10 | 24.1 | 11.2 | zone of inhibition at 200 µg/disc (Micrococcus luteus): 14 mm; inhibition of growth at 10 µM (NCI-H226): 25.7%; MIC (Bacillus subtilis [3]): 4 mg/L (≈ 10.3 µM); inhibition of growth at 10 µM (OVCAR-4): < 10%; inhibition of growth at 10 µM (SK-MEL-5): < 10%; inhibition of growth at 10 µM (Hs-578T): < 10%; inhibition of growth at 10 µM (IGROV-1): < 10%; inhibition of growth at 10 µM (MDA-MB-231): 21.5%; inhibition of growth at 10 µM (UO-31): < 10%; inhibition of growth at 10 µM [4]: < 10%; zone of inhibition at 200 µg/disc (Bacillus subtilis [5]): 22 mm; inhibition of growth at 10 µM (UACC-62): < 10%; inhibition of growth at 10 µM (NCI-H522): 14%; MIC (Staphylococcus aureus [6]): 8 mg/L (≈ 20.7 µM); inhibition of growth at 10 µM (MCF7): 19%; inhibition of growth at 10 µM (MOLT-4): < 10%; inhibition of growth at 10 µM (NCI-H23): 10.9%; inhibition of growth at 10 µM (SN12C): < 10%; zone of inhibition at 200 µg/disc (Pseudomonas aeruginosa): 8 mm
2 | Cc1ccc2nc(Sc3ncccc3C(=O)O)n(-c3ccccc3)c(=O)c2c1 | 20 | 8 | < 10 | < 10 | 10.4 | < 10 | 11.7 | < 10 | < 10 | < 10 | < 10 | < 10 | < 10 | 16 | < 10 | < 10 | < 10 | < 10 | 13.1 | < 10 | zone of inhibition at 200 µg/disc (Micrococcus luteus): 14 mm; inhibition of growth at 10 µM (NCI-H226): < 10%; MIC (Bacillus subtilis [3]): 4 mg/L (≈ 10.3 µM); inhibition of growth at 10 µM (OVCAR-4): < 10%; inhibition of growth at 10 µM (SK-MEL-5): < 10%; inhibition of growth at 10 µM (Hs-578T): < 10%; inhibition of growth at 10 µM (IGROV-1): < 10%; inhibition of growth at 10 µM (MDA-MB-231): < 10%; inhibition of growth at 10 µM (UO-31): 12.1%; inhibition of growth at 10 µM [4]: < 10%; zone of inhibition at 200 µg/disc (Bacillus subtilis [5]): 22 mm; inhibition of growth at 10 µM (UACC-62): < 10%; inhibition of growth at 10 µM (NCI-H522): < 10%; MIC (Staphylococcus aureus [6]): 4 mg/L (≈ 10.3 µM); inhibition of growth at 10 µM (MCF7): < 10%; inhibition of growth at 10 µM (MOLT-4): < 10%; inhibition of growth at 10 µM (NCI-H23): < 10%; inhibition of growth at 10 µM (SN12C): < 10%; zone of inhibition at 200 µg/disc (Pseudomonas aeruginosa): 12 mm
